The source made the active and inactive calls. The calls are words filed in the database; no cut-off is given here.
What was measured:
[1] = Antioxidant activity assessed as Fe3+/ascorbic acid-induced hydroxyl radical scavenging activity at 0.1 mM after 30 mins; format: functional
Method in brief: (§1)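 Tested in vitro at 0.1 mM. The hydroxyl radical line measures competition with DMSO for hydroxyl radicals. Superoxide was generated at pH 7.4 and read as nitroblue tetrazolium reduction to formazan at 560 nm. LOX inhibition was measured by UV absorbance enzyme assay with plant lipoxygenase.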

[2] = Induction of NO release in phosphate buffer at pH 7.4 assessed as nitrite level at 0.1 mM by nitrate reductase/NADPH based Griess assay in presence of L-cysteine; format: physicochemical; settings: pH 7.4, 100 µM
Method in brief: (§2)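 Compounds at 100 μM final were dissolved in phosphate buffer pH 7.4 containing L-cysteine. Released NO was measured. Where indicated, 1 mM cysteine and a nitrate reductase/NADPH system were used. Sodium nitroprusside served as reference.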

[3] = Antioxidant activity assessed as inhibition of AAPH-induced lipid peroxidation at 0.1 mM by UV spectrophotometric analysis; format: functional
[4] = target: Lipoxygenase (Glycine max) (UniProt Q39829); experiment: Inhibition of soybean lipoxygenase assessed as conversion of sodium linoleate to 13-hydroperoxylinoleic acid at 0.1 mM by competitive inhibition assay; method in brief: as §1
[5] = Antioxidant activity assessed as superoxide anion radical scavenging activity at 0.1 mM after 10 mins by tetrazolium dye assay; format: functional; method in brief: as §1
[6] = Antioxidant activity against AAPH-induced lipid peroxidation assessed as induction time of inhibition at 0.1 mM; format: functional
[7] = Induction of NO release in phosphate buffer at pH 7.4 at 0.1 mM by Griess assay in presence of L-cysteine; format: physicochemical; settings: pH 7.4, 100 µM; method in brief: as §2
[8] = test system: Radical scavenging activity; experiment: Antioxidant activity assessed as DPPH radical scavenging activity at 0.5 mM after 2 hrs by spectrophotometric analysis; format: functional
Method in brief: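 DPPH radical test, measuring initial absorbance and absorbance after reaction spectrophotometrically.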

[9] = Neuroprotective activity in Sprague-Dawley rat primary cortical neurons assessed as reversal of oxygen-glucose deprivation-induced neuronal damage at 250 uM by treated 4 hrs after OGD challenge measured after 24 hrs by LDH release assay relative to control; format: functional, Cerebral cortex neuron
Method in brief: (§3)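 Primary cortical neurons, cultured 6–8 days, underwent 4 h oxygen–glucose deprivation followed by 24 h reperfusion. Compounds (1–250 μM) were added at reperfusion. Necrotic death was read as LDH release, normalized to untreated reperfusion cells as 100%. Four independent experiments; mean ± SEM; one-way ANOVA with Holm–Sidak post test.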

[10] = Neuroprotective activity in Sprague-Dawley rat primary cortical neurons assessed as reversal of oxygen-glucose deprivation-induced neuronal damage at 100 uM by treated 4 hrs after OGD challenge measured after 24 hrs by LDH release assay relative to control; format: functional, Cerebral cortex neuron; method in brief: as §3
[11] = test system: Mus musculus; experiment: Neuroprotective activity in NMRI mouse assessed as protection against tert-butyl hydroperoxide-mediated lethality at 150 mg/kg, ip administered 30 mins before t-BHP challenge measured after 1 to 24 hrs; format: functional; settings: route intraperitoneal
[12] = test system: Radical scavenging activity; experiment: Antioxidant activity assessed as DPPH radical scavenging activity at 15 uM after 2 hrs by spectrophotometric analysis; format: functional
[13] = test system: Rattus norvegicus; experiment: Antiinflammatory activity in Fisher 344 rat assessed as inhibition of carrageenan-induced paw edema at 0.01 mmol/kg, ip measured 3.5 hrs after carrageenan challenge; format: functional; settings: Fisher 344, ip
Method in brief: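 Percent inhibition of carrageenan-induced rat paw oedema relative to untreated controls. Compounds given at 0.01 mmol/kg. Six animals per group in two independent experiments (n = 6 × 2), reported as mean ± SD. Significance versus controls by Student's t test.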

[14] = Neuroprotective activity in Sprague-Dawley rat primary cortical neurons assessed as reversal of oxygen-glucose deprivation-induced neuronal damage at 100 uM by treated 4 hrs after OGD challenge measured after 24 hrs MTT assay relative to control; format: functional, cell-based; settings: Cerebral cortex neuron
Method in brief: (§4)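 Primary cerebral cortex neurons, cultured 6–8 days, underwent 4 h oxygen–glucose deprivation. Compounds (0.1 μM–10 mM range) were added at the start of a 24 h reperfusion. Viability was read by MTT with untreated control as 100%. Neuroprotection = % recovery from the reperfusion-only value (0%) to control (100%). Three to five independent experiments; mean ± SEM.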

[15] = Neuroprotective activity in Sprague-Dawley rat primary cortical neurons assessed as reversal of oxygen-glucose deprivation-induced neuronal damage at 10 uM by treated 4 hrs after OGD challenge measured after 24 hrs by LDH release assay relative to control; format: functional, Cerebral cortex neuron; method in brief: as §3
[16] = Neuroprotective activity in Sprague-Dawley rat primary cortical neurons assessed as reversal of oxygen-glucose deprivation-induced neuronal damage at 10 uM by treated 4 hrs after OGD challenge measured after 24 hrs MTT assay relative to control; format: functional, cell-based; settings: Cerebral cortex neuron; method in brief: as §4
[17] = Neuroprotective activity in Sprague-Dawley rat primary cortical neurons assessed as reversal of oxygen-glucose deprivation-induced neuronal damage treated 4 hrs after OGD challenge measured after 24 hrs MTT assay; format: functional, cell-based; settings: Cerebral cortex neuron; method in brief: as §4
[18] = Permeability of the compound at pH 7.4 by PAMPA; format: ADME; settings: read-out: permeability
Method in brief: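 PAMPA-BBB method of Di et al. (passive blood–brain barrier permeation). Effective permeability is reported as Pe in 10−6 cm s−1.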

[19] = Neuroprotective activity in Sprague-Dawley rat primary cortical neurons assessed as reversal of oxygen-glucose deprivation-induced neuronal damage at 1 uM by treated 4 hrs after OGD challenge measured after 24 hrs by LDH release assay relative to control; format: functional, Cerebral cortex neuron; method in brief: as §3

Activity [2] [%] | Activity [7] [%] | Compound | Activity [1] [%] | inhibition [3] [%] | inhibition [4] | Activity [5] [%] | TIME [6] [h] | Activity [11] [%] | also measured
6 | 5 | COc1cc(/C=[N+](\[O-])Cc2ccccc2)c(Br)cc1O | 78 | 87 | 24% | 3 | 0.697 | – | –
– | – | CC(C)(C)c1cc(/C=[N+](\[O-])Cc2ccccc2)cc(C(C)(C)C)c1O | 77 | 61 | inactive | 8 | 1.38 | 82 | Activity [8]: 81.9%; Activity [9]: 56.95%; Activity [10]: 53.8%
– | – | COc1cc(/C=C/C(=O)CC(=O)/C=C/c2ccc(O)c(OC)c2)ccc1O | – | – | – | – | – | – | Activity [12]: 35%
3 | 2 | COc1cc(Br)c(/C=[N+](\[O-])C(C)(C)C)cc1O | 72 | 67 | – | 11 | 0.12 | – | –
– | – | O=C(O)/C=C/c1ccc(O)c(O)c1 | – | – | – | 15 | – | – | –
– | – | Cc1ccc2nc(Cl)c(/C=[N+](\[O-])Cc3ccccc3)cc2c1 | 95 | 37 | inactive | 23 | 1.3 | 72 | Activity [8]: 42.3%; Activity [14]: 105%; Activity [10]: 66.82%; Activity [15]: 63.01%; Activity [16]: 75.7%
– | – | C[N+](C)(C)CCOP(=O)(O)OP(=O)([O-])OC[C@H]1O[C@@H](n2ccc(N)nc2=O)[C@H](O)[C@@H]1O [CITICOLINE] | – | – | – | – | – | – | Activity [14]: 53.2%; Activity [9]: 84.64%; Activity [10]: 61.26%; Activity [16]: 87.4%
2 | 2 | COc1cc(Br)c(/C=[N+](\[O-])Cc2ccccc2)cc1O | – | 89 | – | 6 | 1.41 | – | Activity [17]: inactive
– | – | Cc1ccc2nc(Cl)c(/C=[N+](\[O-])C(C)(C)C)cc2c1 | 100 | 85 | inactive | 12 | 0.945 | 70 | Papp [18]: 15 ×10⁻⁶ cm/s; Activity [8]: 1.7%; Activity [19]: 70.17%; Activity [15]: 62.22%
8 | 7 | COc1cc(/C=[N+](/C)[O-])ccc1O | – | 90 | 59% | 11 | 0.3 | – | Activity [17]: inactive
– | – | [O-]/[N+](=C\c1ccccc1)Cc1ccccc1 | 97 | 74 | – | 24 | 0.42 | – | –
– | – | CC(C)(C)/[N+]([O-])=C/c1ccc(Br)o1 | 95 | – | 39% | – | 0 | 37 | Activity [8]: 0%; Activity [9]: 96.26%
– | – | O=[N+]([O-])OCCCOc1ccc(/C=[N+](\[O-])Cc2ccccc2)cc1 | 98 | 81 | 30% | – | 0.61 | 31 | Papp [18]: 22 ×10⁻⁶ cm/s; Activity [14]: 83%; Activity [15]: 45.37%; Activity [16]: 77.6%

Compound | Activity [2] [%] | Activity [7] [%] | Activity [1] [%] | inhibition [3] [%] | inhibition [4] | Activity [5] [%] | TIME [6] [h] | Activity [11] [%] | also measured
CC(C)(C)/[N+]([O-])=C/c1c[nH]c2ccccc12 | 4.5 | 3 | 59 | 57 | 42% | 15 | 0.36 | – | –
CC(C)(C)/[N+]([O-])=C/c1cccnc1Br | 5.5 | 4 | 93 | 40 | 88% | 10 | 0.133 | – | inhibition in vivo at 10 µmol/kg [13]: 23.2%
